Laboratory results from ChEMBL document CHEMBL4340532, “Design, synthesis, and biological evaluation of novel 2'-deoxy-2'-fluoro-2'-C-methyl 8-azanebularine derivatives as potent anti-HBV agents” (Bioorg Med Chem Lett, 2019).

Columns and labels:
[1] = Cytotoxicity against human HepG2 cells supplemented with fresh medium containing compound every 3 days for 9 days measured post-last dose by MTT assay; type: cell-based
Summary of the method: (§1)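 HepG2 cells were exposed to compound for 3 or 9 days and viability was read by MTT assay. CC50 is the concentration causing 50% cytotoxicity. Results are mean ± SD of three experiments.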

[2] = Cytotoxicity against human HepG2 cells after 3 days by MTT assay; type: cell-based; summary of the method: as §1
[3] = system: Hepatitis B virus; assay: Antiviral activity against Hepatitis B virus infected in human HepG2.2.15 cells assessed as inhibition of HBeAg secretion at 20 uM supplemented with fresh medium containing compound every 3 days for 6 days and measured on day 9 by ELISA relative to control; type: functional
Summary of the method: (§2)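 HepG2.2.15 cells were exposed to compound for up to 9 days. The initial screen used 20 µM for 9 days, with lamivudine (20 µM) as positive control. Follow-up used 10, 20 or 40 µM sampled at days 3, 6 and 9. HBsAg and HBeAg were quantified in culture supernatant by ELISA and compared with a no-drug control. Results are mean ± SD of three experiments.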

[4] = system: Hepatitis B virus; assay: Antiviral activity against Hepatitis B virus infected in human HepG2.2.15 cells assessed as inhibition of HBsAg secretion at 20 uM supplemented with fresh medium containing compound every 3 days for 6 days and measured on day 9 by ELISA relative to control; type: functional; summary of the method: as §2
[5] = system: Hepatitis B virus; assay: Antiviral activity against Hepatitis B virus infected in human HepG2.2.15 cells assessed as inhibition of intracellular HBV DNA replication at 20 uM measured on day 3 by FQ-PCR analysis relative to control; type: functional; details: HepG2.2.15, 72 h
Summary of the method: (§3)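 HepG2.2.15 cultures were treated at 10, 20 or 40 µM for 3, 6 and 9 days. Both intracellular and extracellular HBV DNA levels were then determined and compared with untreated cells.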

[6] = system: Hepatitis B virus; assay: Antiviral activity against Hepatitis B virus infected in human HepG2.2.15 cells assessed as inhibition of intracellular HBV DNA replication at 10 uM measured on day 3 by FQ-PCR analysis relative to control; type: functional; details: HepG2.2.15, 72 h; summary of the method: as §3
[7] = system: Hepatitis B virus; assay: Antiviral activity against Hepatitis B virus infected in human HepG2.2.15 cells assessed as inhibition of intracellular HBV DNA replication at 40 uM measured on day 3 by FQ-PCR analysis relative to control; type: functional; details: HepG2.2.15, 72 h; summary of the method: as §3
[8] = system: Hepatitis B virus; assay: (§4) Antiviral activity against Hepatitis B virus infected in human HepG2.2.15 cells assessed as inhibition of intracellular HBV DNA replication at 20 uM supplemented with fresh medium containing compound every 3 days for 6 days measured post-last dose by FQ-PCR analysis relative to control; type: functional; summary of the method: as §3
[9] = system: Hepatitis B virus; assay: (§5) Antiviral activity against Hepatitis B virus infected in human HepG2.2.15 cells assessed as inhibition of intracellular HBV DNA replication at 10 uM supplemented with fresh medium containing compound every 3 days for 6 days measured post-last dose by FQ-PCR analysis relative to control; type: functional; summary of the method: as §3
[10] = system: Hepatitis B virus; assay: (§6) Antiviral activity against Hepatitis B virus infected in human HepG2.2.15 cells assessed as inhibition of intracellular HBV DNA replication at 40 uM supplemented with fresh medium containing compound every 3 days for 6 days measured post-last dose by FQ-PCR analysis relative to control; type: functional
Summary of the method: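 HepG2.2.15 cells exposed to 10, 20 or 40 µM for 3, 6 or 9 days; intracellular and extracellular HBV DNA levels measured.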

[11] = system: Hepatitis B virus; assay: (§7) Antiviral activity against Hepatitis B virus infected in human HepG2.2.15 cells assessed as inhibition of intracellular HBV DNA replication at 20 uM supplemented with fresh medium containing compound every 3 days for 9 days measured post-last dose by FQ-PCR analysis relative to control; type: functional; summary of the method: as §3
[12] = system: Hepatitis B virus; assay: (§8) Antiviral activity against Hepatitis B virus infected in human HepG2.2.15 cells assessed as inhibition of intracellular HBV DNA replication at 10 uM supplemented with fresh medium containing compound every 3 days for 9 days measured post-last dose by FQ-PCR analysis relative to control; type: functional; summary of the method: as §3
[13] = system: Hepatitis B virus; assay: (§9) Antiviral activity against Hepatitis B virus infected in human HepG2.2.15 cells assessed as inhibition of intracellular HBV DNA replication at 40 uM supplemented with fresh medium containing compound every 3 days for 9 days measured post-last dose by FQ-PCR analysis relative to control; type: functional; summary of the method: as §3
[14] = system: Hepatitis B virus; assay: Antiviral activity against Hepatitis B virus infected in human HepG2.2.15 cells assessed as inhibition of extracellular HBV DNA replication at 20 uM measured on day 3 by FQ-PCR analysis relative to control; type: functional; details: HepG2.2.15, 72 h; summary of the method: as §3
[15] = system: Hepatitis B virus; assay: Antiviral activity against Hepatitis B virus infected in human HepG2.2.15 cells assessed as inhibition of extracellular HBV DNA replication at 10 uM measured on day 3 by FQ-PCR analysis relative to control; type: functional; details: HepG2.2.15, 72 h; summary of the method: as §3
[16] = system: Hepatitis B virus; assay: Antiviral activity against Hepatitis B virus infected in human HepG2.2.15 cells assessed as inhibition of extracellular HBV DNA replication at 40 uM measured on day 3 by FQ-PCR analysis relative to control; type: functional; details: HepG2.2.15, 72 h; summary of the method: as §3
[17] = system: Hepatitis B virus; assay: (§10) Antiviral activity against Hepatitis B virus infected in human HepG2.2.15 cells assessed as inhibition of extracellular HBV DNA replication at 20 uM supplemented with fresh medium containing compound every 3 days for 6 days measured post-last dose by FQ-PCR analysis relative to control; type: functional; summary of the method: as §3
[18] = system: Hepatitis B virus; assay: (§11) Antiviral activity against Hepatitis B virus infected in human HepG2.2.15 cells assessed as inhibition of extracellular HBV DNA replication at 10 uM supplemented with fresh medium containing compound every 3 days for 6 days measured post-last dose by FQ-PCR analysis relative to control; type: functional; summary of the method: as §3
[19] = system: Hepatitis B virus; assay: (§12) Antiviral activity against Hepatitis B virus infected in human HepG2.2.15 cells assessed as inhibition of extracellular HBV DNA replication at 40 uM supplemented with fresh medium containing compound every 3 days for 6 days measured post-last dose by FQ-PCR analysis relative to control; type: functional; summary of the method: as §3
[20] = system: Hepatitis B virus; assay: (§13) Antiviral activity against Hepatitis B virus infected in human HepG2.2.15 cells assessed as inhibition of extracellular HBV DNA replication at 20 uM supplemented with fresh medium containing compound every 3 days for 9 days measured post-last dose by FQ-PCR analysis relative to control; type: functional; summary of the method: as §3
[21] = system: Hepatitis B virus; assay: (§14) Antiviral activity against Hepatitis B virus infected in human HepG2.2.15 cells assessed as inhibition of extracellular HBV DNA replication at 10 uM supplemented with fresh medium containing compound every 3 days for 9 days measured post-last dose by FQ-PCR analysis relative to control; type: functional; summary of the method: as §3
[22] = system: Hepatitis B virus; assay: (§15) Antiviral activity against Hepatitis B virus infected in human HepG2.2.15 cells assessed as inhibition of extracellular HBV DNA replication at 40 uM supplemented with fresh medium containing compound every 3 days for 9 days measured post-last dose by FQ-PCR analysis relative to control; type: functional; summary of the method: as §3
[23] = system: Hepatitis B virus; assay: Antiviral activity against lamivudine-resistant Hepatitis B virus harboring L180M/M204V mutant infected in human HepG2.2.15 cells assessed as inhibition of intracellular HBV DNA replication at 20 uM measured on day 3 by FQ-PCR analysis relative to control; type: functional; details: HepG2.2.15, 72 h
Summary of the method: (§16)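 Lamivudine-resistant cell line transfected with the L180M/M204V mutant, exposed to 10, 20 or 40 µM for 3, 6 or 9 days. Intracellular and extracellular HBV DNA levels measured.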

[24] = system: Hepatitis B virus; assay: Antiviral activity against lamivudine-resistant Hepatitis B virus harboring L180M/M204V mutant infected in human HepG2.2.15 cells assessed as inhibition of intracellular HBV DNA replication at 10 uM measured on day 3 by FQ-PCR analysis relative to control; type: functional; details: HepG2.2.15, 72 h; summary of the method: as §16
[25] = system: Hepatitis B virus; assay: Antiviral activity against lamivudine-resistant Hepatitis B virus harboring L180M/M204V mutant infected in human HepG2.2.15 cells assessed as inhibition of intracellular HBV DNA replication at 40 uM measured on day 3 by FQ-PCR analysis relative to control; type: functional; details: HepG2.2.15, 72 h; summary of the method: as §16
[26] = system: Hepatitis B virus; assay: as §4, with “against lamivudine-resistant” for “against”, “virus harboring L180M/M204V mutant” for “virus”; type: functional; summary of the method: as §16
[27] = system: Hepatitis B virus; assay: as §5, with “against lamivudine-resistant” for “against”, “virus harboring L180M/M204V mutant” for “virus”; type: functional; summary of the method: as §16
[28] = system: Hepatitis B virus; assay: as §6, with “against lamivudine-resistant” for “against”, “virus harboring L180M/M204V mutant” for “virus”; type: functional; summary of the method: as §16
[29] = system: Hepatitis B virus; assay: as §7, with “against lamivudine-resistant” for “against”, “virus harboring L180M/M204V mutant” for “virus”; type: functional; summary of the method: as §16
[30] = system: Hepatitis B virus; assay: as §8, with “against lamivudine-resistant” for “against”, “virus harboring L180M/M204V mutant” for “virus”; type: functional; summary of the method: as §16
[31] = system: Hepatitis B virus; assay: as §9, with “against lamivudine-resistant” for “against”, “virus harboring L180M/M204V mutant” for “virus”; type: functional; summary of the method: as §16
[32] = system: Hepatitis B virus; assay: Antiviral activity against lamivudine-resistant Hepatitis B virus harboring L180M/M204V mutant infected in human HepG2.2.15 cells assessed as inhibition of extracellular HBV DNA replication at 20 uM measured on day 3 by FQ-PCR analysis relative to control; type: functional; details: HepG2.2.15, 72 h; summary of the method: as §16
[33] = system: Hepatitis B virus; assay: Antiviral activity against lamivudine-resistant Hepatitis B virus harboring L180M/M204V mutant infected in human HepG2.2.15 cells assessed as inhibition of extracellular HBV DNA replication at 10 uM measured on day 3 by FQ-PCR analysis relative to control; type: functional; details: HepG2.2.15, 72 h; summary of the method: as §16
[34] = system: Hepatitis B virus; assay: Antiviral activity against lamivudine-resistant Hepatitis B virus harboring L180M/M204V mutant infected in human HepG2.2.15 cells assessed as inhibition of extracellular HBV DNA replication at 40 uM measured on day 3 by FQ-PCR analysis relative to control; type: functional; details: HepG2.2.15, 72 h; summary of the method: as §16
[35] = system: Hepatitis B virus; assay: as §10, with “against lamivudine-resistant” for “against”, “virus harboring L180M/M204V mutant” for “virus”; type: functional; summary of the method: as §16
[36] = system: Hepatitis B virus; assay: as §11, with “against lamivudine-resistant” for “against”, “virus harboring L180M/M204V mutant” for “virus”; type: functional; summary of the method: as §16
[37] = system: Hepatitis B virus; assay: as §12, with “against lamivudine-resistant” for “against”, “virus harboring L180M/M204V mutant” for “virus”; type: functional; summary of the method: as §16
[38] = system: Hepatitis B virus; assay: as §13, with “against lamivudine-resistant” for “against”, “virus harboring L180M/M204V mutant” for “virus”; type: functional; summary of the method: as §16
[39] = system: Hepatitis B virus; assay: as §14, with “against lamivudine-resistant” for “against”, “virus harboring L180M/M204V mutant” for “virus”; type: functional; summary of the method: as §16
[40] = system: Hepatitis B virus; assay: as §15, with “against lamivudine-resistant” for “against”, “virus harboring L180M/M204V mutant” for “virus”; type: functional; summary of the method: as §16
[41] = system: HepG2 cells (Homo sapiens); assay: Cytotoxicity against human HepG2 cells at 40 uM supplemented with fresh medium containing compound every 3 days for 9 days measured post-last dose
[42] = system: HepG2 cells (Homo sapiens); assay: as above; remark: listed apart in the source

Compound: C[C@@]1(F)[C@H](O)[C@@H](CO)O[C@H]1n1nnc2c(Nc3ccc(Cl)cc3F)ncnc21
- CC50 at 216 h [1]: 245 µM
- CC50 at 72 h [2]: 409 µM
- inhibition (INH) [3]: 31.6%
- inhibition (INH) [4]: 39.7%
- inhibition at 20 µM [5]: 28.1%
- inhibition at 10 µM [6]: 14%
- inhibition at 40 µM [7]: 36.8%
- inhibition (INH) [8]: 47%
- inhibition (INH) [9]: 31.8%
- inhibition (INH) [10]: 65.2%
- inhibition (INH) [11]: 67.4%
- inhibition (INH) [12]: 44.2%
- inhibition (INH) [13]: 80.2%
- inhibition at 20 µM [14]: 24.5%
- inhibition at 10 µM [15]: 18.4%
- inhibition at 40 µM [16]: 34.7%
- inhibition (INH) [17]: 42.6%
- inhibition (INH) [18]: 31.1%
- inhibition (INH) [19]: 68.9%
- inhibition (INH) [20]: 65%
- inhibition (INH) [21]: 36.9%
- inhibition (INH) [22]: 82.5%
- inhibition at 20 µM [23]: 17.5%
- inhibition at 10 µM [24]: 5%
- inhibition at 40 µM [25]: 31.3%
- inhibition (INH) [26]: 41.6%
- inhibition (INH) [27]: 22.8%
- inhibition (INH) [28]: 66.3%
- inhibition (INH) [29]: 65.2%
- inhibition (INH) [30]: 36.6%
- inhibition (INH) [31]: 76.4%
- inhibition at 20 µM [32]: 35.6%
- inhibition at 10 µM [33]: 11%
- inhibition at 40 µM [34]: 45.2%
- inhibition (INH) [35]: 49.5%
- inhibition (INH) [36]: 27.4%
- inhibition (INH) [37]: 61.1%
- inhibition (INH) [38]: 61.4%
- inhibition (INH) [39]: 32.1%
- inhibition (INH) [40]: 83.6%
- inhibition (INH) [41]: 7.7%
- inhibition (INH) [42]: 7.7%
